In ChEMBL document CHEMBL4725356, “Discovery of IACS-9439, a Potent, Exquisitely Selective, and Orally Bioavailable Inhibitor of CSF1R” (J Med Chem, 2020):

Key:
[1] = Volume of distribution at steady state in Sprague-Dawley rat at 0.3 mg/kg, iv or 3 mg/kg, po and measured up to 24 hrs by LC-MS/MS analysis; format: ADME, organism-based; conditions: in vivo, read-out: Vdss
In short: (§1)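 Each species was dosed IV at 0.3 mg/kg and PO as follows: mouse 10 mg/kg, rat 3, dog 3, monkey 1. Plasma PK parameters derived were CL, Vss, IV half-life and oral bioavailability (F%).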

[2] = Volume of distribution at steady state in CD-1 mouse at 0.3 mg/kg, iv or 10 mg/kg, po and measured up to 24 hrs by LC-MS/MS analysis; format: ADME, organism-based; conditions: in vivo, read-out: Vdss; in short: as §1
[3] = Oral bioavailability in cynomolgus monkey at 1 mg/kg and measured up to 24 hrs by LC-MS/MS analysis; format: ADME, organism-based, Macaca fascicularis; conditions: in vivo; in short: as §1
[4] = Volume of distribution at steady state in cynomolgus monkey at 0.3 mg/kg, iv or 1 mg/kg, po and measured up to 24 hrs by LC-MS/MS analysis; format: ADME, organism-based, Macaca fascicularis; conditions: in vivo, read-out: Vdss; in short: as §1
[5] = Oral bioavailability in CD-1 mouse at 10 mg/kg and measured up to 24 hrs by LC-MS/MS analysis; format: ADME, organism-based; conditions: in vivo; in short: as §1
[6] = Volume of distribution at steady state in Beagle dog at 0.3 mg/kg, iv or 3 mg/kg, po and measured up to 24 hrs by LC-MS/MS analysis; format: ADME, organism-based, Canis lupus familiaris; conditions: in vivo, read-out: Vdss; in short: as §1
[7] = Oral bioavailability in Sprague-Dawley rat at 3 mg/kg and measured up to 24 hrs by LC-MS/MS analysis; format: ADME, organism-based; conditions: in vivo; in short: as §1
[8] = Oral bioavailability in Beagle dog at 3 mg/kg and measured up to 24 hrs by LC-MS/MS analysis; format: ADME, organism-based, Canis lupus familiaris; conditions: in vivo; in short: as §1

Compound | Vd [1] | Vd [2] | bioavailability [3] | Vd [4] | bioavailability [5] | Vd [6] | bioavailability [7] | bioavailability [8]
COc1cc(OCc2ccnc(Nc3cnn(C)c3)n2)cc2sc(N[C@H]3CCCC[C@@H]3O)nc12 | 3.4 L/kg | 1 L/kg | 21% | 0.45 L/kg | 100% | 3 L/kg | 81% | 37%
Nc1nccc(COc2ccc3nc(N[C@@H]4CCCC[C@H]4O)sc3c2)c1Cl | 0.75 L/kg | 1.8 L/kg | 72% | 0.6 L/kg | > 90% | 1.3 L/kg | 67% | 34%
